Series [1] has as its system U-251. Nature of the series: Antiproliferative activity against human U251 cells after 48 hrs by sulforhodamine B assay. Conditions: U-251, 48 h. It is filed as functional. The essentials: (§1)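 Tumor cells grown in RPMI 1640 with 5% fetal bovine serum, with penicillin/streptomycin in experimental cultures. Exposed in 96-well plates to samples in DMSO/RPMI at 0.25, 2.5, 25 and 250 µg/mL, 37 °C, 5% CO2, 48 h. Fixed with 50% trichloroacetic acid before (T0) and after treatment, protein stained with sulforhodamine B and read at 540 nm. GI50, TGI and LC50 in µg/mL from dose-response curves by non-linear regression.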
A general note: Sulforhodamine B stains cellular protein and so reports cell mass.

Series [2] has as its system MCF7. Briefly: Antiproliferative activity against human MCF7 cells after 48 hrs by sulforhodamine B assay. The series is classed as functional. To be noted: MCF7, 48 h. The procedure, abridged:
as §1

Series [3] relates to NCI/ADR-RES. Nature of the series: Antiproliferative activity against human NCI/ADR-RES cells after 48 hrs by sulforhodamine B assay. The series is classed as functional. The procedure, abridged: as §1
For series [4], the system named is 786-0. Briefly: Antiproliferative activity against human 786-0 cells after 48 hrs by sulforhodamine B assay. It is filed as functional. To be noted: 786-0, 48 h. The essentials:
as §1

For series [5], the system named is NCI-H460. Briefly: Antiproliferative activity against human NCI-H460 cells after 48 hrs by sulforhodamine B assay. The series is classed as functional. Conditions: NCI-H460, 48 h. The procedure, abridged: as §1
Series [6] can be described thus: Antiproliferative activity against human PC3 cells after 48 hrs by sulforhodamine B assay. It is filed as functional. Conditions: PC-3, 48 h. The essentials:
as §1

The nature of series [7]: Antiproliferative activity against human OVCAR3 cells after 48 hrs by sulforhodamine B assay. It is filed as functional. To be noted: OVCAR-3, 48 h. The essentials: as §1
Series [8] has as its system HaCaT. Briefly: Cytotoxicity against human HaCaT cells after 48 hrs by sulforhodamine B assay. The series is classed as cell-based.
The subject of series [9] is U-251. Nature of the series: Antiproliferative activity against human U251 cells assessed as tumor growth inhibition after 48 hrs by sulforhodamine B assay. To be noted: U-251, 48 h. It is filed as functional. The essentials:
as §1

Series [10] deals with MCF7. Briefly: Antiproliferative activity against human MCF7 cells assessed as tumor growth inhibition after 48 hrs by sulforhodamine B assay. The series is classed as functional. Conditions: MCF7, 48 h. The essentials: as §1
For series [11], the system named is NCI/ADR-RES. Briefly: Antiproliferative activity against human NCI/ADR-RES cells assessed as tumor growth inhibition after 48 hrs by sulforhodamine B assay. It is filed as functional. The procedure, abridged:
as §1

Series [12] deals with 786-0. Briefly: Antiproliferative activity against human 786-0 cells assessed as tumor growth inhibition after 48 hrs by sulforhodamine B assay. It is filed as functional. To be noted: 786-0, 48 h. The procedure, abridged: as §1
Series [13] has as its system NCI-H460. Briefly: Antiproliferative activity against human NCI-H460 cells assessed as tumor growth inhibition after 48 hrs by sulforhodamine B assay. It is filed as functional. Conditions: NCI-H460, 48 h. The essentials:
as §1

Series [14] in a line: Antiproliferative activity against human PC3 cells assessed as tumor growth inhibition after 48 hrs by sulforhodamine B assay. To be noted: PC-3, 48 h. It is filed as functional. The procedure, abridged: as §1
Series [15] in a line: Antiproliferative activity against human OVCAR3 cells assessed as tumor growth inhibition after 48 hrs by sulforhodamine B assay. The series is classed as functional. To be noted: OVCAR-3, 48 h. The procedure, abridged:
as §1

In series [16] the test system is HaCaT. Briefly: Cytotoxicity against human HaCaT cells assessed as tumor growth inhibition after 48 hrs by sulforhodamine B assay. It is filed as cell-based. The essentials:
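Non-tumor lines (human HaCaT keratinocytes; Vero) in RPMI 1640 with 5% FBS, with penicillin/streptomycin added to experimental cultures. 48 h exposure at 0.25–250 µg/mL (DMSO/RPMI), 37 °C, 5% CO2. TCA fixation at time zero and at end, sulforhodamine B protein stain, absorbance 540 nm. TGI (total growth inhibition) from non-linear regression of the dose-response curve.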

As a reminder, the GI50 is the concentration giving 50% growth inhibition. The LC50 is the concentration that kills 50% of the test population. A lower LC50 goes with greater toxicity. As usually defined, the TGI is the concentration at which net growth stops.

Converted amounts (≈) assume the structure as drawn.

As for `CCCCCCCC/C=C\CCCCCCCC(=O)N1CCOCC1`, the GI50 with U-251 [1] is 2.8 µg/mL (≈ 7.96 µM); in the series on MCF7 [2], 4.9 µg/mL (≈ 13.9 µM); with NCI/ADR-RES [3] it was 3.3 µg/mL (≈ 9.39 µM); in the series with 786-0 [4], 4.5 µg/mL (≈ 12.8 µM); in the series on NCI-H460 [5], 7.9 µg/mL (≈ 22.5 µM); in series [6], 5.2 µg/mL (≈ 14.8 µM). The compound also returned a GI50 in [7] of 4.9 µg/mL (≈ 13.9 µM). This compound also showed an LC50 in the series with HaCaT [8] of 5.3 µg/mL (≈ 15.1 µM). The TGI in the series with U-251 [9] came out at 6.6 µg/mL (≈ 18.8 µM); in the series with MCF7 [10], 13.1 µg/mL (≈ 37.3 µM); with NCI/ADR-RES [11], 10.6 µg/mL (≈ 30.2 µM); in the series with 786-0 [12], 11.2 µg/mL (≈ 31.9 µM); in the series with NCI-H460 [13], 34.7 µg/mL (≈ 98.7 µM); in series [14], 14.8 µg/mL (≈ 42.1 µM). For the same compound, the TGI in series [15] was 13.9 µg/mL (≈ 39.5 µM); with HaCaT [16], 23.2 µg/mL (≈ 66 µM).
Take `CCCCCC[C@@H](O)C/C=C\CCCCCCCC(=O)N1CCOCC1`: the GI50 in the series with U-251 [1] was 33.1 µg/mL (≈ 90 µM); in the series with MCF7 [2] it was 41.8 µg/mL (≈ 114 µM); in the series with NCI/ADR-RES [3], 29.4 µg/mL (≈ 80 µM); in the series with 786-0 [4], 36 µg/mL (≈ 97.9 µM); with NCI-H460 [5] it was 49.1 µg/mL (≈ 134 µM); in [6], 38.5 µg/mL (≈ 105 µM). The same compound yielded a 50% growth inhibitory concentration (GI50) in [7] of 31 µg/mL (≈ 84.3 µM). This compound came in with a 50% lethal concentration (LC50) with HaCaT [8] of 41.3 µg/mL (≈ 112 µM). Also, the concentration for total growth inhibition (TGI) with U-251 [9] stood at 54.5 µg/mL (≈ 148 µM); with MCF7 [10], 116 µg/mL (≈ 314 µM); in the series with NCI/ADR-RES [11], 143 µg/mL (≈ 388 µM); with 786-0 [12], 75.7 µg/mL (≈ 206 µM); in the series on NCI-H460 [13], 152 µg/mL (≈ 415 µM); in [14] it was 72.6 µg/mL (≈ 198 µM). In addition, the TGI in [15] turned out to be 62.2 µg/mL (≈ 169 µM); in the series with HaCaT [16], 97.4 µg/mL (≈ 265 µM).
For `CCCCCCCCCCCCCCCCCC(=O)N[C@H](C)c1ccccc1`, the 50% growth inhibitory concentration (GI50) in the series on U-251 [1] was found to be 161 µg/mL (≈ 414 µM); in the series with MCF7 [2], 0.06 µg/mL (≈ 0.155 µM); in the series with NCI/ADR-RES [3], 25.7 µg/mL (≈ 66.3 µM). In addition, the concentration for total growth inhibition (TGI) (in the series on U-251 [9]; with MCF7 [10]; in the series on NCI/ADR-RES [11]; in the series on 786-0 [12]; in the series on NCI-H460 [13]; in [14]) was > 250 µg/mL each time. The TGI (in series [15]; in the series on HaCaT [16]) was > 250 µg/mL in each case.
As to `CCCCCCCCCCCCCCCCCC(=O)N[C@@H](C)c1ccccc1`, the LC50 in the series on HaCaT [8] is 69.5 µg/mL (≈ 179 µM). The TGI (in the series with U-251 [9]; in the series with MCF7 [10]; in the series with NCI/ADR-RES [11]; in the series with 786-0 [12]; with NCI-H460 [13]; in [14]) was > 250 µg/mL throughout. The TGI (in series [15]; with HaCaT [16]) was > 250 µg/mL in each case.
Take `CCCCCCCCCCCCCCCC(=O)NCc1ccccc1`: the total growth inhibition concentration (TGI) (with U-251 [9]; in the series with MCF7 [10]; with NCI/ADR-RES [11]; in the series on 786-0 [12]; in the series on NCI-H460 [13]; in series [14]) was > 250 µg/mL throughout. Moreover, the TGI (in [15]; in the series on HaCaT [16]) was > 250 µg/mL throughout.
As to `CCCCCCCCCCCCCCCC(=O)N1CCOCC1`, the GI50 in the series on U-251 [1] was determined as 25 µg/mL (≈ 76.8 µM); in the series with MCF7 [2], 15.4 µg/mL (≈ 47.3 µM); with NCI/ADR-RES [3], 6.2 µg/mL (≈ 19 µM); with 786-0 [4] it was 33.1 µg/mL (≈ 102 µM); in the series with NCI-H460 [5], 34.1 µg/mL (≈ 105 µM); in series [6] it was 22.2 µg/mL (≈ 68.2 µM). The compound further had a concentration for 50% growth inhibition (GI50) in series [7] of 33.1 µg/mL (≈ 102 µM). In addition, in the series on HaCaT [8], the median lethal concentration (LC50) stood at 28.9 µg/mL (≈ 88.8 µM). For the same compound, the TGI came out at 55.9 µg/mL (≈ 172 µM) in the series with U-251 [9]; 54.7 µg/mL (≈ 168 µM) in the series on MCF7 [10]; 70.3 µg/mL (≈ 216 µM) with NCI/ADR-RES [11]; 69.9 µg/mL (≈ 215 µM) with 786-0 [12]; 91 µg/mL (≈ 280 µM) in the series on NCI-H460 [13]; 36.7 µg/mL (≈ 113 µM) in [14]. Moreover, the TGI in [15] was found to be 72.7 µg/mL (≈ 223 µM); with HaCaT [16], 73.7 µg/mL (≈ 226 µM).
